In PMC7540576 (Chembiochem, 2020):
Non-standard residues stand in square brackets, D forms with d. Residues, ends and D or L forms follow the SMILES beside them. *: point of attachment. Orn(α-tetramethylguanidino) = CN(C)C(=N[C@@H](CCCN)C(=O)*)N(C)C

Tests used:
[1] = tested on: A. baumannii ATCC 15308 ribosomes; test: Fluorescence polarization assay, 70S ribosome of A. baumannii; assay type: binding, Acinetobacter baumannii DSM 30008 / ATCC 15308; details: RF1 added at equimolar quantities to the A. baumannii ribosome preparation
Summary of the method: (§1)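 70S ribosomes came from log-phase cultures (OD600 ~1): bead-mill lysis in HEPES buffer pH 7.6, DNase I/meropenem, clarification, then 165000 g for 17 h. Concentration by A260 (1 AU = 28 pmol/mL). In casein-blocked wells, ribosomes were twofold diluted in 23 steps (12 µmol/L–2.9 pmol/L) with Cf-labeled peptide added at 40 nmol/L, then incubated 90 min at 28 °C in the dark. Polarization read at ex485/em535. K_d came from a variable-slope dose-response fit of ≥2 triplicate experiments on different days.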

[2] = tested on: ribosome of S. aureus DSM 6247; test: Fluorescence polarization assay, 70S ribosome of S. aureus; assay type: binding, Staphylococcus aureus DSM 6247; details: S. aureus ribosome versus E. coli ribosome
Summary of the method: as §1

E. coli BW25113 [3] = test: Antimicrobial activity; assay type: cell-based, Escherichia coli BW25113; details: broth micro dilution, 25 % MHB2, 7.5×10^6 cfu/mL, 37 °C, 20±2 h, triplicates
Summary of the method: (§2)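 Broth microdilution in 25% MHB2. Aqueous peptide stock (3 g/L) serially twofold diluted from 128 µg/mL in eight steps. Overnight 25% MHB2 cultures were diluted 30-fold, grown 4 h (37 °C, 200 rpm), and adjusted by McFarland to give a final 7.5×10^6 cfu/mL. Plates were incubated 20±2 h at 37 °C and OD595 read. MIC was the lowest concentration preventing visible growth. Triplicates.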

K. pneumoniae ATCC 10031 [4] = test: Antimicrobial activity; assay type: cell-based, Klebsiella pneumoniae DSM 681 / ATCC 10031; details: broth micro dilution, 25 % MHB2, 7.5×10^6 cfu/mL, 37 °C, 20±2 h, triplicates
Summary of the method: as §2

A. baumannii ATCC 15308 = test: Antimicrobial activity; assay type: cell-based, Acinetobacter baumannii DSM 30008 / ATCC 15308; details: for MIC: broth micro dilution, 25 % MHB2, 7.5×10^6 cfu/mL, 37 °C, 20±2 h, triplicates
Summary of the method: as §2

P. aeruginosa ATCC 27853 = test: Antimicrobial activity; assay type: cell-based, Pseudomonas aeruginosa DSM 1117 / ATCC 27853; details: broth micro dilution, 25 % MHB2, 7.5×10^6 cfu/mL, 37 °C, 20±2 h, triplicates
Summary of the method: as §2

S. aureus DSM 6247 [5] = test: Antimicrobial activity; assay type: cell-based, Staphylococcus aureus DSM 6247; details: broth micro dilution, 25 % MHB2, 7.5×10^6 cfu/mL, 37 °C, 20±2 h, triplicates
Summary of the method: as §2

E. coli BW25113 [6] = test: Bacterial uptake, peptide quantified by LC-MS; assay type: cell-based, Escherichia coli BW25113; details: high cell counts, 30 min
Summary of the method: (§3)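 Cultures in 25% MHB2 were grown 4.0±0.25 h after 30-fold dilution, sized by OD600 (1.0 = 1.2×10^9 cfu/mL), pelleted and resuspended to 1.5×10^10 or 1.5×10^9 cfu/mL. Each was mixed 1:1 with medium containing 16 µg/mL peptide and shaken 30 min at 37 °C, with viable counts plated. Peptide in the supernatant (pellets also quantified) was measured by SPE then RP-HPLC-ESI-MS/MS MRM against a cell-free 8 µg/mL control and an on-plate calibration. Uptake was taken as the difference. Triplicate, repeated another day.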

K. pneumoniae ATCC 10031 [7] = test: Bacterial uptake, peptide quantified by LC-MS; assay type: cell-based, Klebsiella pneumoniae DSM 681 / ATCC 10031; details: high cell counts, 30 min
Summary of the method: as §3

S. aureus DSM 6247 [8] = test: Bacterial uptake, peptide quantified by LC-MS; assay type: cell-based, Staphylococcus aureus DSM 6247; details: ∼7.5×10^9 cells/mL, 30 min, relative to cell-free medium, LC-MS MRM (Figure S3)
Summary of the method: as §3

[9] = tested on: Gram‐negatives (E. coli, K. pneumoniae, A. baumannii, P. aeruginosa); test: Bacterial uptake, values stated for the Gram-negatives together; assay type: cell-based; details: 30 min
Summary of the method: as §3

E. coli BL21AI = E. coli BL21AI incubated with 4 mg/L peptide; cited from earlier work
[10] = calculated from reduced quantity in supernatant

Compound | Effect of recombinant E. coli RF1 on K d [1] | K d, fold higher than for E. coli [2] [fold] | MIC (E. coli BW25113 [3]) | MIC (K. pneumoniae ATCC 10031 [4]) | MIC, fold difference E. coli versus A. baumannii (A. baumannii ATCC 15308; MIC 4 μg/mL for E. coli and 128 μg/mL for A. baumannii) [fold] | MIC (A. baumannii ATCC 15308) | MIC (P. aeruginosa ATCC 27853) | MIC (S. aureus DSM 6247 [5]) | Peptide per single cell, on average (E. coli BW25113 [6]) [fg] | Uptake (peptide amount) (E. coli BW25113 [6]) [ng] | Uptake rate (E. coli BW25113 [6]; [10]) [%] | Peptide per single cell, on average (K. pneumoniae ATCC 10031 [7]) [fg] | Uptake (peptide amount) (K. pneumoniae ATCC 10031 [7]) [ng] | Uptake rate (K. pneumoniae ATCC 10031 [7]; [10]) [%] | Total quantities determined in supernatants and pellets (S. aureus DSM 6247 [8]) | Relative peptide quantity in culture supernatants ([9]; high cell counts ∼7.5×10^9 cells/mL, typical value, except for E. coli) | Uptake rates ([9]; low cell counts, Gram-negatives) | Peptide per cell (E. coli BL21AI) [fg/cell]
CC[C@H](C)[C@H](NC(=O)[C@H](Cc1ccc(O)cc1)NC(=O)[C@@H](NC(=O)[C@@H]1CCCN1C(=O)[C@H](CCCNC(=N)N)NC(=O)[C@H](CC(N)=O)NC(=O)[C@H](CC(N)=O)NC(=O)[C@H](CCCN)N=C(N(C)C)N(C)C)C(C)C)C(=O)N1CCC[C@H]1C(=O)N[C@@H](CCCNC(=N)N)C(=O)N1CCC[C@H]1C(=O)N[C@@H](CCCNC(=N)N)C(=O)N1CCC[C@H]1C(=O)N1CCC[C@H]1C(=O)N[C@@H](Cc1c[nH]cn1)C(=O)N1CCC[C@H]1C(=O)N[C@@H](CCCNC(=N)N)C(=O)N[C@@H](CC(C)C)C(=O)O [Api137] ({Orn(α-tetramethylguanidino)}-NNRPVYIPRPRPPHPRL-OH) | did not affect | 34 | 4 (1.8) mg/L | 2 (0.9) mg/L | 32 | 128 (56) mg/L | >128 (>56) mg/L | >128 (>56) mg/L | – | – | – | – | – | – | – | – | – | –
CC[C@H](C)[C@H](NC(=O)[C@@H](CCCNC(=N)N)NC(=O)[C@H](CCCNC(=N)N)NC(=O)[C@@H]1CCCN1C(=O)[C@@H]1CCCN1C(=O)[C@H](CCCNC(=N)N)NC(=O)[C@@H]1CCCN1C(=O)[C@H](CCCNC(=N)N)NC(=O)[C@@H]1CCCN1C(=O)[C@H](CC(C)C)NC(=O)[C@H](Cc1ccc(O)cc1)NC(=O)[C@@H]1CCCN1C(=O)[C@@H]1CCCN1C(=O)[C@H](CCCCN)NC(=O)[C@H](CC(=O)O)NC(=O)[C@@H](N)C(C)C)C(=O)N[C@@H](Cc1ccc(O)cc1)C(=O)N[C@@H](CC(N)=O)C(=O)N[C@H](CCCNC(=N)N)C(N)=O [Onc112] (H-VDKPPYLPRPRPPR[dR]IYN[dR]-NH2) | – | – | 8 (3.4) mg/L | 2 (0.8) mg/L | – | 32 (13.4) mg/L | 64 (26.8) mg/L | 64 (26.8) mg/L | 0.5 | 352 | ~44 | 0.3 | 208 | ~25 | around 110% | around 75% | below 20% | 0.2
